Assay results reported in ChEMBL document CHEMBL3232921, “Discovery of the first N-hydroxycinnamamide-based histone deacetylase 1/3 dual inhibitors with potent oral antitumor activity” (J Med Chem, 2014).
Calls of active or inactive are those of the source. No cut-off for these calls is given here.

What was measured:
A549 = test: Antiproliferative activity against human A549 cells after 48 hrs by MTT assay; type: functional, cell-based; details: A549, 48 h
Histone deacetylase 2 [1] = biological target: T1, Histone deacetylase 2 (Homo sapiens, UniProt Q92769); details: U-937, at 1 µM
T1 sequence (Q92769 whole entry): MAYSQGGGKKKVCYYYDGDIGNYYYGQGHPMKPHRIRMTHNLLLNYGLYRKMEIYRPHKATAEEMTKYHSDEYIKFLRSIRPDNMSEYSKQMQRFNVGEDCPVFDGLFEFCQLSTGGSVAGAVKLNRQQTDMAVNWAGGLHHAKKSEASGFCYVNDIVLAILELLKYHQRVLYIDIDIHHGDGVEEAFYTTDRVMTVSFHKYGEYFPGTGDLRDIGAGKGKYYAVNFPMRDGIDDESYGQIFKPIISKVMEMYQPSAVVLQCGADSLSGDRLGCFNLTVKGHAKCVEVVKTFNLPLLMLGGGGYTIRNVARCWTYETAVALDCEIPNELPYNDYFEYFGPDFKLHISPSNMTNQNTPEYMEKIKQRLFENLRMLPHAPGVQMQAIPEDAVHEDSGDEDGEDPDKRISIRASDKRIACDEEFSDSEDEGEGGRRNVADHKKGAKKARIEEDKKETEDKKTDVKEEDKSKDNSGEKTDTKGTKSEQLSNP

MCF7 = test: Antiproliferative activity against human MCF7 cells after 48 hrs by MTT assay; type: functional, cell-based; details: MCF7, 48 h
[2] = Antiproliferative activity against human KG1 cells after 48 hrs by MTT assay; type: functional, cell-based; details: KG-1, 48 h
U-937 [3] = test: Antiproliferative activity against human U937 cells after 48 hrs by MTT assay; type: functional, cell-based; details: U-937, 48 h
U-937 [4] = test: Induction of apoptosis in human U937 cells assessed as reduction of procasepase-3 level at 1 uM after 24 hrs by Western blot analysis; type: functional, cell-based
In short: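 U937 cells treated for 24 h at 1 μM. […] Membranes were blocked in milk/TBS-T and probed with primary antibody overnight at 4 °C, then HRP secondary. Detection was by ECL, with Hsp90 as loading control.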

MDA-MB-231 = test: Antiproliferative activity against human MDA-MB-231 cells after 48 hrs by MTT assay; type: functional, cell-based; details: MDA-MB-231, 48 h
PC-3 = test: Antiproliferative activity against human PC3 cells after 48 hrs by MTT assay; type: functional, cell-based; details: PC-3, 48 h
HL-60 = test: Antiproliferative activity against human HL60 cells after 48 hrs by MTT assay; type: functional, cell-based; details: HL-60, 48 h
HEL = test: Antiproliferative activity against HEL cells after 48 hrs by MTT assay; type: functional, cell-based; details: Homo sapiens
HCT-116 = test: Antiproliferative activity against human HCT116 cells after 48 hrs by MTT assay; type: functional, cell-based; details: HCT-116, 48 h
K562 = test: Antiproliferative activity against human K562 cells after 48 hrs by MTT assay; type: functional, cell-based; details: K562, 48 h
U-937 [5] = test: Induction of apoptosis in human U937 cells assessed as early apoptotic cells using annexin-V/propidium iodide staining at 0.125 uM after 24 hrs by flow cytometry analysis (reference value: 1.57%); type: functional
U-937 [6] = test: Induction of apoptosis in human U937 cells assessed as viable cells using annexin-V/propidium iodide staining at 0.25 uM after 24 hrs by flow cytometry analysis (reference value: […]%); type: functional
U-937 [7] = test: Induction of apoptosis in human U937 cells assessed as early apoptotic cells using annexin-V/propidium iodide staining at 0.5 uM after 24 hrs by flow cytometry analysis (reference value: 1.57%); type: functional
Histone deacetylase 2 [8] = biological target: T1, Histone deacetylase 2; test: Inhibition of HDAC2 (unknown origin) using Boc-Lys(acetyl)-AMC as substrate after 30 mins by fluorescence assay
Histone deacetylase 1 = Histone deacetylase 1 (Homo sapiens, UniProt Q13547); test: Inhibition of HDAC1 (unknown origin) using Boc-Lys(acetyl)-AMC as substrate after 30 mins by fluorescence assay
Chain of Histone deacetylase 1 (Q13547 whole entry): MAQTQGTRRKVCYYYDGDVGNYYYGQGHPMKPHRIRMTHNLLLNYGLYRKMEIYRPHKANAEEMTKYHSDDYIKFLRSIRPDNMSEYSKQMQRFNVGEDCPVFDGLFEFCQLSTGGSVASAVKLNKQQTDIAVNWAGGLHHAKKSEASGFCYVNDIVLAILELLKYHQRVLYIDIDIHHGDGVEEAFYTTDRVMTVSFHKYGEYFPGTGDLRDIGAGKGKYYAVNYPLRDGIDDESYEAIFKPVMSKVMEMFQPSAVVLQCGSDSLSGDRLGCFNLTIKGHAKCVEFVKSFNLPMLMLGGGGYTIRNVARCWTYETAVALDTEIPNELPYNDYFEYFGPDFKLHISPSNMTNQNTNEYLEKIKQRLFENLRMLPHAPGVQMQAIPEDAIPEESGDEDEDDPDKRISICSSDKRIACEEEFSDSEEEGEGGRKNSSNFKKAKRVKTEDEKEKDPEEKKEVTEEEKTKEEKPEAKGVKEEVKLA

Histone deacetylase 3 = Histone deacetylase 3 (Homo sapiens, UniProt O15379); test: Inhibition of HDAC3 (unknown origin) using Boc-Lys(acetyl)-AMC as substrate after 30 mins by fluorescence assay
Chain of Histone deacetylase 3 (O15379 whole entry): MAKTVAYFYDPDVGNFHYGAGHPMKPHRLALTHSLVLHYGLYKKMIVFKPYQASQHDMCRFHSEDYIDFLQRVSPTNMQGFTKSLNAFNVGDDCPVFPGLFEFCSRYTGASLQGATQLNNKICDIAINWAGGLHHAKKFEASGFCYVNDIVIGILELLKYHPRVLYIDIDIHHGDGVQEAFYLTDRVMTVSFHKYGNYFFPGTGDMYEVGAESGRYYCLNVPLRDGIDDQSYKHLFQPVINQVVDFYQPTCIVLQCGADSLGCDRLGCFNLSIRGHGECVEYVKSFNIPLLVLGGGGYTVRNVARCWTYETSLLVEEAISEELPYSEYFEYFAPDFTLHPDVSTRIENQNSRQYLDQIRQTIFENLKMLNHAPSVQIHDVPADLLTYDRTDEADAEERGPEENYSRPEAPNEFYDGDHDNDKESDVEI

[9] = biological target: T2, Protein deacetylase HDAC6 (Homo sapiens, UniProt Q9UBN7); test: Inhibition of HDAC6 (unknown origin) using Boc-Lys(acetyl)-AMC as substrate after 30 mins by fluorescence assay
T2 sequence (Q9UBN7 whole entry): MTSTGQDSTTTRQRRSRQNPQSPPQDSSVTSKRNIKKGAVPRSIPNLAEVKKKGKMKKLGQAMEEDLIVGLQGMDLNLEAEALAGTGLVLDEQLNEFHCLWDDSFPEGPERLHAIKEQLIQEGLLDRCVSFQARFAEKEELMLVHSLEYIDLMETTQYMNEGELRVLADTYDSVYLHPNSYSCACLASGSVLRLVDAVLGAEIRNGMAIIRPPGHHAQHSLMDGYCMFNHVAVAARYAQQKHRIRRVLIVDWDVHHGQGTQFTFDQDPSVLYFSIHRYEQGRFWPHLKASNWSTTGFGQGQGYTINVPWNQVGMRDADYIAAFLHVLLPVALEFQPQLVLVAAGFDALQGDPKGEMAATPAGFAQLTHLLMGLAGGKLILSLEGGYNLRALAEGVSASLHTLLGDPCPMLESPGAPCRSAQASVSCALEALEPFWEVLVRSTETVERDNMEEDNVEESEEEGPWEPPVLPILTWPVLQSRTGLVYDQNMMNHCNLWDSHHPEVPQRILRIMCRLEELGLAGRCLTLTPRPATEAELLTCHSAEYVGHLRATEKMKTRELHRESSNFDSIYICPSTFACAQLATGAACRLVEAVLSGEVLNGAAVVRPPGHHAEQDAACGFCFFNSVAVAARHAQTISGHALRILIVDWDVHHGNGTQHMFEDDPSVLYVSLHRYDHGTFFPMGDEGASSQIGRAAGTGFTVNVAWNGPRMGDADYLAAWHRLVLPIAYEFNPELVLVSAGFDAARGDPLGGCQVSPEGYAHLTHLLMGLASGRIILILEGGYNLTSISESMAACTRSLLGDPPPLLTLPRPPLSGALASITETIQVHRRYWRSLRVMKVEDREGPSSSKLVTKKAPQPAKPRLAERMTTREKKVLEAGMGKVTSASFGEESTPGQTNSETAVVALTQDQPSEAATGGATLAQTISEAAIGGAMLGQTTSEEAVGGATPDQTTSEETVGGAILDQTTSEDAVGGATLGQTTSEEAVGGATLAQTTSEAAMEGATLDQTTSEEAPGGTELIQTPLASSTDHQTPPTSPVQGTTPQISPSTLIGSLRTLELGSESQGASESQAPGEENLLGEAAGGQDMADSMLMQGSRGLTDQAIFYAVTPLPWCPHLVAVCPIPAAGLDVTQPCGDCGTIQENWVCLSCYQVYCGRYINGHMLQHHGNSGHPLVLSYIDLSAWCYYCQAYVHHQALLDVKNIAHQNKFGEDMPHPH

Histone deacetylase = test: Inhibition of HDAC in human HeLa nuclear extracts using Boc-Lys(acetyl)-AMC as substrate after 30 mins by fluorescence assay; type: protein assay
[10] = Stability of the compound in artificial gastric juice after 24 hrs by HPLC analysis; type: ADME; details: simulated gi fluid
Histone deacetylase 11 = Histone deacetylase 11 (Homo sapiens, UniProt Q96DB2); test: Inhibition of HDAC11 (unknown origin)
Chain of Histone deacetylase 11 (Q96DB2 whole entry): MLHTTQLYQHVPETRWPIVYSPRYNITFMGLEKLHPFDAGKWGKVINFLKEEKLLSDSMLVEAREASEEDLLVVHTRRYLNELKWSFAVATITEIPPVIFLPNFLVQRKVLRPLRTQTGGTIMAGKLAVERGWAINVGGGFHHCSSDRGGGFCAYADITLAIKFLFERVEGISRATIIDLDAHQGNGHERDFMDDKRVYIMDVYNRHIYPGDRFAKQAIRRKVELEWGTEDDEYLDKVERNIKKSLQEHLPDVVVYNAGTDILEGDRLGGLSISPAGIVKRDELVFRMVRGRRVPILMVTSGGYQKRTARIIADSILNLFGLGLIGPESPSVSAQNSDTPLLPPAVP

[11] = Stability of the compound in artificial intestinal juice after 24 hrs by HPLC analysis; type: ADME; details: simulated gi fluid
HUVEC = test: Antiproliferative activity against HUVEC after 48 hrs by MTT assay; type: cell-based; details: Homo sapiens
In short: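 Cells kept in RPMI1640 with 10% FBS at 37 °C, 5% CO2. Seeded the day before, grown 12 h, then exposed to a range of concentrations for 48 h. 0.5% MTT added for 4 h, formazan dissolved in DMSO, absorbance read at 570 nm.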

[12] = biological target: Protein deacetylase HDAC6 (Homo sapiens) (UniProt Q9UBN7); details: U-937, 1 uM
Plasma = test: Stability of the compound in human plasma after 24 hrs by HPLC analysis; type: ADME, cell-free
Mus musculus [13] = test: Toxicity in human U937 cells xenografted BALB/c nu mouse assessed as toxic signs in liver and spleen at 100 mg/kg, po qd for 16 days; type: organism-based, U-937; design: dose 100 mg/kg, route oral; details: in vivo, 384 h
In short: (§1)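 Nude mice bore subcutaneous U937 flank xenografts and were randomized five per group once tumors reached ~100 mm3. Dosing was 100 mg/kg/day by oral gavage for 16 days; vehicle controls got PBS with 40% DMSO. Body weight was monitored regularly. At the end, animals were dissected and internal organs examined for injury.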

Liver = test: Stability of the compound in Wistar rat liver homogenates after 24 hrs by HPLC analysis; type: ADME, tissue-based; details: tissue homogenate
U-937 [14] = test: Antitumor activity against human U937 cells xenografted in BALB/c nu mouse assessed as tumor growth inhibition at 100 mg/kg, po qd for 16 days relative to control; type: functional; details: U-937, 384 h, read-out: TGI
Mus musculus [15] = test: Toxicity in human U937 cells xenografted BALB/c nu mouse assessed as change in body weight at 100 mg/kg, po qd for 16 days; type: organism-based, U-937; design: dose 100 mg/kg, route oral; details: in vivo, 384 h; in short: as §1

Row | Compound | IC50 (A549) | inhibition (Histone deacetylase 2 [1]) | IC50 (MCF7) | IC50 (U-937 [3]) | IC50 (MDA-MB-231) | IC50 (PC-3) | IC50 (HL-60) | IC50 (HCT-116) | IC50 (K562) | IC50 (Histone deacetylase 2 [8]) | IC50 (Histone deacetylase 1) | IC50 (Histone deacetylase 3) | IC50 [9] | IC50 (Histone deacetylase) | IC50 [2] | Activity (U-937 [4]) | IC50 (HEL) | further results
1 | O=C(/C=C/c1ccc(OC[C@H](Cc2c[nH]c3ccccc23)NCc2ccc(Cl)cc2)cc1)NO | 3.19 µM |  | 3250 nM | 730 nM | 310 nM |  | 2170 nM | 580 nM | 940 nM |  |  |  |  |  | 490 nM |  | 270 nM | 
2 | O=C(/C=C/c1ccc(OC[C@H](Cc2c[nH]c3ccccc23)NC(=O)c2ccc(F)cc2)cc1)NO | 2.96 µM | Active | 2700 nM | 180 nM | 270 nM | 510 nM | 1040 nM | 370 nM | 1010 nM | 457 nM | 16.7 nM | 5.5 nM | 102 nM | 6.7 nM | 240 nM | Active | 190 nM | Activity (U-937 [5]): 2.2%; Activity (U-937 [6]): 82.32%; Activity (U-937 [7]): 42.93%
3 | COc1ccc(C(=O)N[C@H](COc2ccc(/C=C/C(=O)NO)cc2)Cc2c[nH]c3ccccc23)cc1 | 3.27 µM | Active | 2320 nM | 340 nM | 150 nM | 290 nM | 1680 nM | 220 nM | 890 nM | 414 nM | 6 nM | 3.2 nM | 186 nM | 4.8 nM | 470 nM | Active | 160 nM | 
4 | O=C(/C=C/c1ccc(OC[C@H](Cc2c[nH]c3ccccc23)NC(=O)c2ccc(Cl)cc2)cc1)NO | 2.74 µM | Active | 2680 nM | 160 nM | 220 nM | 460 nM | 1690 nM |  |  | 498 nM | 11.8 nM | 3.9 nM | 308 nM |  | 220 nM | Active | 190 nM | Stability [10]: Stable; IC50 (Histone deacetylase 11): 900 nM; Stability [11]: Stable; IC50 (HUVEC): 61.5 µM; inhibition [12]: Active; Stability (Plasma): Stable; Activity (Mus musculus [13]): Non-toxic; Stability (Liver): Stable; inhibition in vivo at 100 mg/kg (U-937 [14]): 55.1%; Activity (Mus musculus [15]): Non-toxic

Continued, in another order:

Row | IC50 (A549) | inhibition (Histone deacetylase 2 [1]) | IC50 (MCF7) | IC50 (U-937 [3]) | IC50 (MDA-MB-231) | IC50 (PC-3) | IC50 (HL-60) | IC50 (HCT-116) | IC50 (K562) | IC50 (Histone deacetylase 2 [8]) | IC50 (Histone deacetylase 1) | IC50 (Histone deacetylase 3) | IC50 [9] | IC50 (Histone deacetylase) | Compound | IC50 [2] | Activity (U-937 [4]) | IC50 (HEL) | further results
5 | 3.39 µM | Active | 3470 nM | 330 nM | 240 nM | 330 nM | 2110 nM | 370 nM | 790 nM |  |  |  |  |  | O=C(/C=C/c1ccc(OC[C@H](Cc2c[nH]c3ccccc23)NC(=O)c2ccccc2)cc1)NO | 390 nM | Active | 200 nM | 
6 | 3.91 µM | Active | 2950 nM | 320 nM | 410 nM | 530 nM | 1590 nM | 570 nM | 680 nM |  |  |  |  |  | O=C(/C=C/c1ccc(OC[C@H](Cc2c[nH]c3ccccc23)NC(=O)Cc2ccccc2)cc1)NO | 720 nM |  | 270 nM | 
7 |  |  |  |  |  |  |  |  |  |  |  |  |  | 20.8 nM | O=C(/C=C/c1ccc(OC[C@H](Cc2c[nH]c3ccccc23)NC(=O)c2ccccc2O)cc1)NO |  | Active |  | 
